# Measurements: ChEMBL document CHEMBL3421573, “Synthesis of new ent-labdane diterpene derivatives from andrographolide and evaluation on cytotoxic activities” (Bioorg Med Chem Lett, 2015)
# Tests used:
# Type in all cases: functional, cell-based
# [1] = Cytotoxicity against human NP14 cells after 48 hrs by MTT assay; conditions: NP14, 48 h
# Method in brief: (§1)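 Samples dissolved in DMSO (0.1%); cis-platin included as positive control. IC50 taken as the drug concentration giving 50% growth inhibition, in µM.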
# [2] = Cytotoxicity against human NTUB1 cells after 48 hrs by MTT assay; conditions: NTUB1, 48 h; method in brief: as §1
# [3] = test system: MDA-MB-231; assay: Cytotoxicity against human MDA-MB-231 cells after 48 hrs by MTT assay; method in brief: as §1
# [4] = test system: MCF7; assay: Cytotoxicity against human MCF7 cells after 48 hrs by MTT assay; method in brief: as §1
# [5] = Homo sapiens, MDA-MB-231, 48 h, read-out: IC50
# [6] = Homo sapiens, MCF7, 48 h, read-out: IC50
SMILES,IC50 [1] [µM],IC50 [2] [µM],"IC50 [3, 5] [µM]","IC50 [4, 6] [µM]",IC50 ([3]; mda-mb-231),IC50 ([4]; mcf7)
C=C1CC[C@@H]2[C@](C)(CO)[C@H](O)CC[C@@]2(C)[C@@H]1CCc1ccoc1,53.3,39.8,> 100,79.5,–,–
C=C1CC[C@@H]2[C@](C)(COC(=O)CC)[C@H](OC(=O)CC)CC[C@@]2(C)[C@@H]1CCc1ccoc1,94.2,42.9,40.4,> 100,–,–
C=C1CC[C@@H]2[C@](C)(COC(=O)C(Cl)Cl)[C@H](OC(=O)C(Cl)Cl)CC[C@@]2(C)[C@@H]1CCc1ccoc1,4.42,11.2,2.64,22.9,–,–
C=C1CC[C@@H]2[C@](C)(COC(=O)COc3ccccc3)[C@H](O)CC[C@@]2(C)[C@@H]1CCc1ccoc1,18.6,> 100,35,36.8,–,–
C=C1CC[C@@H]2[C@](C)(COC(=O)c3ccc([N+](=O)[O-])cc3)[C@H](O)CC[C@@]2(C)[C@@H]1CCc1ccoc1,80.9,23.8,37.5,62.1,–,–
C=C1CC[C@@H]2[C@](C)(COC(=O)c3ccc([N+](=O)[O-])cc3)[C@H](OC(=O)c3ccc([N+](=O)[O-])cc3)CC[C@@]2(C)[C@@H]1CCc1ccoc1,> 100,> 100,> 100,> 100,–,–
C=C1CC[C@@H]2[C@](C)(COC(=O)c3ccc(OC)cc3)[C@H](O)CC[C@@]2(C)[C@@H]1CCc1ccoc1,40.4,26.3,28.6,25.2,–,–
C[C@]1(CO)[C@H]2CCC(=O)[C@@H](CCc3ccoc3)[C@]2(C)CC[C@H]1O,> 100,> 100,56.3,> 100,–,–
C=C1[C@H](O)C[C@@H]2[C@](C)(COC(=O)CC)[C@H](OC(=O)CC)CC[C@@]2(C)[C@@H]1CCc1ccoc1,27.7,29.6,40.9,44,–,–
C=C1CC[C@H]2[C@@](C)(CCC(=O)[C@@]2(C)CO)[C@@H]1CCc1ccoc1,43.2,63.1,71.2,87.3,–,–
C=C1CC[C@@H]2[C@](C)(CO)[C@H](O)CC[C@@]2(C)[C@@H]1CC(O)C1=CCOC1=O (some centres undefined),49.4,14.9,27.6,78,–,–
C=C1CC[C@@H]2[C@](C)(CO)[C@H](O)CC[C@@]2(C)[C@@H]1CC(O)c1ccoc1 (some centres undefined),> 100,> 100,> 100,> 100,–,–
C=C1CC[C@@H]2[C@](C)(COC(=O)CC)[C@H](OC(=O)CC)CC[C@@]2(C)[C@@H]1CC(OC(=O)CC)c1ccoc1 (some centres undefined),43.1,89.7,> 100,> 100,–,–
C=C1CC[C@@H]2[C@](C)(COC(c3ccccc3)(c3ccccc3)c3ccccc3)[C@H](OC(C)=O)CC[C@@]2(C)[C@@H]1CC(OC(C)=O)C1=CCOC1=O (some centres undefined),14.3,8.45,6.37,6.41,–,–
C=C1CC[C@@H]2[C@](C)(CO)[C@H](O)CC[C@@]2(C)[C@@H]1C/C=C1/C(=O)OC[C@H]1O [ANDROGRAPHOLIDE],21.2,32.5,16.6,30.8,–,–
C=C1CC[C@@H]2[C@](C)(CO)[C@H](O)CC[C@@]2(C)[C@@H]1CCC1=CCOC1=O [DEOXYANDROGRAPHOLIDE],> 100,> 100,–,–,Not Active,Not Active
